The text below walks through data of publication PMC5743469 (Theranostics, 2018).

One data set concerns HSV-1 (F strain). Kind of data set: Post-entry inhibition assay. The format is cell-based. The note with it: time of addition experiment, peptide added to cells at 5 μg/mL after HSV-1 infection.
Data set [1] deals with Vero cells. Kind of data set: MTT cytotoxicity assay. The format is cell-based, African green monkey. The note with it: 48 h incubation, 0 to 200 μg/mL. The method in brief: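 Vero cells were grown in MEM with 10% FBS at 37 ℃ and 5% CO2, seeded and cultured for 24 h. Medium was then replaced with fresh medium holding peptide at 0–200 μg/mL for 48 h at 37 ℃. MTT stock (5 mg/mL in PBS) was added for 4 h. Formazan was dissolved in DMSO for 10 min at room temperature and absorbance read at 570 nm.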
(In general: Formazan colour is commonly taken as a measure of viable cells.)

Data set [2] has as its system Vero cells. Nature of the data set: Cellular uptake and localization of FITC-labeled peptides. Type of data set: cell-based, African green monkey. To be noted: N-terminus FITC-labeled peptide, 10 μg/mL, 24 h at 37 ℃; confocal microscopy and flow cytometry (average FITC intensity).

“Also recorded” adds a separate entry of the source. Ends that are not written are not given here.

In the case of LWHHIWHFVHHLI-NH2 [Eval418-FH5], the “inhibitory rate of plaque formation when added after HSV-1 infection” value in the data set with HSV-1 (F strain) worked out at 29.72%. For the same substance, in the data set with Vero cells [1], the “CC50 (50% cytotoxicity concentration)” value is reported as 106.68 µg/mL. The “cellular uptake in Vero cells” value in the data set on Vero cells [2] is given as “significant cellular uptake; also recorded: considerable cellular uptake”.
